Here are results for 20 molecules from ChEMBL document CHEMBL1123471, “Dopamine receptor agonists: 3-allyl-6-chloro-2,3,4,5-tetrahydro- 1-(4-hydroxyphenyl)-1H-3-benzazepine-7,8-diol and a series of related 3-benzazepines” (J Med Chem, 1986).

pEC50: −log10 of the molar value. Counter-ions that a name gives are not always drawn.

Common to all, as to type: functional, organism-based
For assay [1], the species on record is Oryctolagus cuniculus. In words: Inhibition of the constrictor response to electrical stimulation in rabbit ear artery. The gist of the method:
(§1)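 Isolated perfused rabbit ear artery in Krebs-Henseleit (95% O2/5% CO2, 35 °C, pH 7.4), stabilized ≥1 h. Sympathetic nerves field-stimulated every 4 min (0.7-ms pulses, 75 V, 10-15 Hz trains of 300-500 ms). Compound superfused at increasing concentrations, 4 min each. Read-out is the rise in perfusion pressure; IC50 from least-squares curves.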

The species named for assay [2] is Rattus norvegicus. Nature of the assay: Concentration necessary to cause 50% increase in cAMP formation(by adenylate cyclase) relative to the maximum increase caused by the compound. The gist of the method:
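Rat caudate homogenate (male Charles River rats, 225-300 g), made at 0 °C in 50 mM Tris-maleate pH 7.4 with 2 mM EGTA; incubated with test compound at increasing concentrations, 2 mM MgSO4, 5 mM aminophylline, and [14C]ATP (final 0.65 mM) for 3 min at 30 °C. [14C]cAMP isolated on alumina/Dowex columns and counted; quadruplicates; least-squares dose-response curves.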
A general note: Changes in cAMP serve as a functional read-out for many G protein-coupled receptors.

The species named for assay [3] is Oryctolagus cuniculus. Nature of the assay: Concentration necessary to inhibit 50% of the constrictor response to electrical stimulation in rabbit ear artery; I=Inactive. The gist of the method: as §1

Usually pEC50 stands for the EC50 on a negative log10 scale, so that one unit is a factor of ten.

In the case of `C=CCN1CCc2c(cc(O)c(O)c2Cl)C(c2ccc(O)cc2)C1` (stereo not given), the pEC50 in assay [1] is 6.91; in assay [2], 7.82.

Regarding `CCCN(CCC)CCc1ccc(O)c(O)c1`, in assay [1], the pEC50 was 7.22.

In assay [1], `C/C=C/CN1CCc2c(cc(O)c(O)c2Cl)C(c2ccc(O)cc2)C1` (stereo not given) showed a pEC50 of 5.00.

Take `C=CCN1CCc2c(cc(O)c(O)c2Cl)C(c2cccc(O)c2)C1` (stereo not given): the pEC50 was 6.12 in assay [1] and 6.90 in assay [2].

Regarding `CCCN1CCc2c(cc(O)c(O)c2Cl)C(c2ccc(O)cc2)C1` (stereo not given), the pEC50 in assay [1] is 6.00; in assay [2], 6.26.

Consider `C#CCN1CCc2c(cc(O)c(O)c2Cl)C(c2ccc(O)cc2)C1` (stereo not given), for which the figures for the pEC50 in assay [1] and in assay [2] were 5.57 and 6.19, respectively.

`C=CCN1CCc2c(cc(O)c(O)c2Cl)[C@@H](c2ccc(O)cc2)C1`: the pEC50 in assay [1] is 7.08; in assay [2] it was 8.05.

Consider `C=CCN1CCc2c(cc(O)c(O)c2Cl)[C@H](c2ccc(O)cc2)C1`, for which the pEC50 in assay [1] was 5.52; in assay [2], less than 5.00.

`NC1CCc2cc(O)c(O)cc2C1` (stereo not given) had a pEC50 in assay [1] of 7.77.

Turning to `OCC(O)CN1CCc2c(cc(O)c(O)c2Cl)C(c2ccc(O)cc2)C1` (stereo not given), the pEC50 in assay [1] is less than 5.00.

`Oc1ccc(C2CN(C/C=C/c3ccccc3)CCc3c2cc(O)c(O)c3Cl)cc1` (stereo not given): in assay [3], the EC50 result is given as “Not Active”.

Turning to `CCCCN(CCC)CCc1ccc(O)c(O)c1`, the pEC50 in assay [1] was 7.32.

Consider `Oc1ccc(C2CN(CC3CC3)CCc3c2cc(O)c(O)c3Cl)cc1` (stereo not given), for which the pEC50 in assay [1] is 5.77; in assay [2], 5.96.

Take `OCCN1CCc2c(cc(O)c(O)c2Cl)C(c2ccc(O)cc2)C1` (stereo not given): the pEC50 is 6.30 in assay [1] and 6.00 in assay [2].

With `CN1CCc2c(cc(O)c(O)c2Cl)C(c2ccc(O)cc2)C1` (stereo not given), the negative-log EC50 (pEC50) in assay [1] is 7.05; in assay [2], approximately 5.00.

`Oc1cc2c(cc1O)CCNCC2` had a pEC50 in assay [1] of 7.92.

`CN1CCc2cccc3c2[C@H]1Cc1ccc(O)c(O)c1-3` [APOMORPHINE]: the pEC50 in assay [1] was 7.36.

The molecule `NCCc1ccc(O)c(O)c1` [DOPAMINE] had a pEC50 in assay [1] of 7.42.

In the case of `Oc1ccc(C2CNCCc3c2cc(O)c(O)c3Cl)cc1` (stereo not given) [FENOLDOPAM MESYLATE], the figures for the pEC50 in assay [1] and in assay [2] were 6.00 and 7.24, respectively.

For the molecule `CCCN(CCC)CCc1ccc(O)c2c1CC(=O)N2` [SKF-89124A], the pEC50 in assay [1] was 8.70.
